# Data published in ChEMBL document CHEMBL1148647, “Structure-activity relationship studies on a series of novel, substituted 1-benzyl-5-phenyltetrazole P2X7 antagonists” (J Med Chem, 2006).
# Calls of active or inactive are those of the source.
# Tests used:
# THP-1 [1] = assay: Ability to block pore formation in human THP1 cells assessed as inhibition of YO-PRO-1 diiodide dye uptake; format: functional, cell-based
# Outline: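 Differentiated human THP-1 cells stimulated with agonist BzATP for 1 h in presence of test compound. Pore formation read as inhibition of cellular uptake of the impermeable dye YO-PRO-1 diiodide.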
# P2X purinoceptor 7 [2] = molecular target: T1, P2X purinoceptor 7 (Homo sapiens, UniProt Q99572); assay: Antagonist activity at human P2X7 receptor expressed in human 1321N1 cells assessed as inhibition of calcium flux by FLIPR; format: functional, cell-based
# T1 sequence (Q99572 whole entry): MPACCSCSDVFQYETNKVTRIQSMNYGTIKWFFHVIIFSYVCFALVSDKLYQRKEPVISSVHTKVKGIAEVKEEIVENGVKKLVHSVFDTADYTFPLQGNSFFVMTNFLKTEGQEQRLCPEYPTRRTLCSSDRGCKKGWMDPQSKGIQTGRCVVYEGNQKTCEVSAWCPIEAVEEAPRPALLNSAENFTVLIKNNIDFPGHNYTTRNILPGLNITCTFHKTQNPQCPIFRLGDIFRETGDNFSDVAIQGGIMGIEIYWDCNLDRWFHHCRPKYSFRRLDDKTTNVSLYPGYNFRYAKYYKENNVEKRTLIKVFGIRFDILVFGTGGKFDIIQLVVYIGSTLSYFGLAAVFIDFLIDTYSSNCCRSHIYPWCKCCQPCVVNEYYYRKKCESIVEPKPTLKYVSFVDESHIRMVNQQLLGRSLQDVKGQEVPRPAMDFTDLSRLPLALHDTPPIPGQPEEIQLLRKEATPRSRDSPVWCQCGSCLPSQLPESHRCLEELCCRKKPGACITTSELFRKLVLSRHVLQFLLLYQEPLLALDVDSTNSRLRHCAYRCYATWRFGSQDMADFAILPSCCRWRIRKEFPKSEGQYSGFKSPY
# Outline: (§1)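 Recombinant P2X7 (human or rat) stably transfected into human 1321N1 astrocytoma cells lacking endogenous P2X receptor function. Fluo-4 calcium dye, FLIPR read-out. 5-min antagonist pretreatment, then BzATP agonist. IC50 determined.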
# P2X purinoceptor 7 [3] = molecular target: T2, P2X purinoceptor 7 (Rattus norvegicus, UniProt Q64663); assay: Antagonist activity at rat P2X7 receptor expressed in human 1321N1 cells assessed as inhibition of calcium flux by FLIPR; format: functional, cell-based; outline: as §1
# T2 sequence (Q64663 whole entry): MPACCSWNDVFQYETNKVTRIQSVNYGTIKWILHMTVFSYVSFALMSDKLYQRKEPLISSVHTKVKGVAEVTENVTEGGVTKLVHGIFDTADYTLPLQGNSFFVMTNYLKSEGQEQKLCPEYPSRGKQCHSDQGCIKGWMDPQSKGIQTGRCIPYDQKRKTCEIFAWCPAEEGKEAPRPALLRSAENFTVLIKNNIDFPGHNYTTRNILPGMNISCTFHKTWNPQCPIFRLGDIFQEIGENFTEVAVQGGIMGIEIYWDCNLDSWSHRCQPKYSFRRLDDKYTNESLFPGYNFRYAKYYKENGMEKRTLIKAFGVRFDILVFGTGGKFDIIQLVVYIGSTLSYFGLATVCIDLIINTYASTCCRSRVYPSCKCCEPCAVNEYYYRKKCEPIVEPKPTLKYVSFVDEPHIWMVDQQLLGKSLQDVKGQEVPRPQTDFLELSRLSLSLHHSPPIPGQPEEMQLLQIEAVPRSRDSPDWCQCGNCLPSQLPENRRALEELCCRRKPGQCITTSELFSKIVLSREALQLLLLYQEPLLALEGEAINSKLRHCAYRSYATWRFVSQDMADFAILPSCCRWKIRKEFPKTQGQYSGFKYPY
# THP-1 [4] = assay: Inhibition of ILbeta production in human THP1 cells; format: functional, cell-based
# Outline: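 Human THP-1 cells differentiated with LPS and IFNγ, then stimulated with BzATP for 30 min in presence of test compound. Released IL-1β quantified by EIA.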
# [5] = Half life in rat at 10 umol/kg; format: ADME, organism-based; settings: in vivo
# Rattus norvegicus [6] = assay: Reversal of mechanical allodynia in L5/L6 spinal nerve tight ligation model of neuropathic pain in ip dosed rat; format: functional
# Outline: (§2)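 Spinal nerve ligation (L5/L6, Chung) done 7-14 days before testing. Antagonist given ip at 10-300 µmol/kg. Von Frey hair applied 30 min after dosing. Paw withdrawal threshold on injured (left) side compared with contralateral paw. ED50 and maximal response relative to contralateral side derived.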
# Rattus norvegicus [7] = assay: Impairment of motor function in rat by rotarod assay up to 300 umol/kg, ip; format: functional, organism-based
# Outline: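 Accelerating rotarod, ip dosing up to 300 µmol/kg. Time for the animal to fall from the rod recorded.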
# [8] = Oral bioavailability in rat at 10 umol/kg, ip; format: ADME, organism-based; settings: in vivo, intraperitoneal, read-out: Activity
# Rattus norvegicus [9] = assay: Reversal of mechanical allodynia in L5/L6 spinal nerve tight ligation model of neuropathic pain in ip dosed rat relative to control; format: functional; outline: as §2
Compound,IC50 (THP-1 [1]),IC50 (P2X purinoceptor 7 [2]),IC50 (P2X purinoceptor 7 [3]),further results
Clc1cccc(-c2nnnn2Cc2ccccc2)c1Cl,501 nM,39.8 nM,79.4 nM,
COc1cccc(-c2nnnn2Cc2ccccc2Cl)c1OC,> 10000 nM,3980 nM,,
FC(F)(F)c1cccc(-c2nnnn2Cc2cccnc2)c1Cl,158 nM,12.6 nM,63.1 nM,IC50 (THP-1 [4]): 79.4 nM
Cc1ncccc1Cn1nnnc1-c1cccc(Cl)c1Cl,200 nM,31.6 nM,200 nM,IC50 (THP-1 [4]): 158 nM
Fc1ccc(-n2nnnc2Cc2cccnc2)c(Cl)c1C(F)(F)F,158 nM,20 nM,,
Cc1nc(C)c(Cn2nnnc2-c2cccc(Cl)c2Cl)s1,251 nM,50.1 nM,1260 nM,
Clc1cccc(-n2nnnc2Cc2cccnc2)c1Cl,398 nM,100 nM,,
c1ccc(Cn2nnnc2-c2cccc3ncccc23)cc1,> 10000 nM,15800 nM,,
Clc1ccc(Cl)c(-c2nnnn2Cc2cccnc2)c1,> 10000 nM,15800 nM,,
Clc1cccc(-c2nnnn2Cc2cccnc2)c1Cl,200 nM,,316 nM,half-life [5]: 1 h; ED50 (Rattus norvegicus [6]): 76 µmol/kg; IC50 (THP-1 [4]): 398 nM; Activity (Rattus norvegicus [7]): inactive; bioavailability [8]: 19%; Activity (Rattus norvegicus [9]): 78%
Fc1ccc(-n2nnnc2Cc2cccnc2)c(Cl)c1Cl,,25.1 nM,100 nM,IC50 (THP-1 [4]): 39.8 nM
Fc1cccc(-c2nnnn2Cc2cccnc2)c1C(F)(F)F,,631 nM,,
Clc1ccc(-c2nnnn2Cc2cccnc2)c(Cl)c1Cl,1350 nM,200 nM,,
Clc1cccc(-c2nnnn2Cc2ccccn2)c1Cl,2000 nM,501 nM,,
Cc1ccccc1Cn1nnnc1-c1cccc(Cl)c1Cl,126 nM,15.8 nM,63.1 nM,IC50 (THP-1 [4]): 158 nM
FC(F)(F)c1cccc(-n2nnnc2Cc2cccnc2)c1Cl,50.1 nM,12.6 nM,50.1 nM,IC50 (THP-1 [4]): 25.1 nM
c1ccc(Cn2nnnc2-c2ccncc2)cc1,,31600 nM,,
Cc1noc(C)c1Cn1nnnc1-c1cccc(Cl)c1Cl,794 nM,158 nM,,
Clc1ccccc1-c1nnnn1Cc1cccnc1,,15800 nM,,
Fc1ccc(-c2nnnn2Cc2cccnc2)c(Cl)c1Cl,398 nM,12.6 nM,,
Clc1ccc(-c2nnnn2Cc2cccnc2)cc1Cl,7940 nM,3980 nM,,
Clc1c(-c2nnnn2Cc2ccccc2)ccc(N2CCCC2)c1Cl,,> 10000 nM,,
O=C(NCC12CC3CC(CC(C3)C1)C2)c1cccc(Cl)c1Cl,,63.1 nM,,
c1ccc(-c2nnnn2Cc2cccnc2)cc1,> 10000 nM,25100 nM,,
c1ccc(Cn2nnnc2-c2cccc3cccnc23)cc1,,25100 nM,,
Clc1cccc(-c2nnnn2CCc2cccnc2)c1Cl,> 10000 nM,12600 nM,,
Clc1cccc(-c2nnnn2Cc2cccnc2)c1,> 10000 nM,7940 nM,,
Clc1cccc(-c2nnnn2Cc2ccncc2)c1Cl,2000 nM,794 nM,3160 nM,IC50 (THP-1 [4]): 20000 nM
Fc1c(-c2nnnn2Cc2cccnc2)cccc1C(F)(F)F,501 nM,63.1 nM,79.4 nM,IC50 (THP-1 [4]): 501 nM
Cc1ccccc1Cn1nnnc1-c1cccc(C)c1C,1260 nM,251 nM,,
